Data as given in ChEMBL document CHEMBL1649179, “Pharmacokinetics of LB80331 and LB80317 following oral administration of LB80380, a new antiviral agent for chronic hepatitis B (CHB), in healthy adult subjects, CHB patients, and mice” (Antimicrob Agents Chemother, 2009).

Columns and labels:
Liver [1] = experiment: AUC (0 to 36 hrs) in CD-1 mouse liver assessed as di- and triphosphates of (1-((2-amino-6-hydroxy-9H-purin-9-yl)methyl)cyclopropoxy)me at 30 mg/kg, po administered as single dose by LC-MS analysis; assay type: ADME, organism-based; set-up: time < 36 hr, dose 30 mg/kg, route oral; details: in vivo
Outline: (§1)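 Male CD-1 mice given a single oral dose in 100% PEG 400. Samples extracted with perchloric acid and neutralized with ammonium bicarbonate. One aliquot assayed for the free analyte; the other treated with calf intestinal phosphatase to give the total including di-/triphosphates. Analysis by LC-MS/MS.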

Plasma [2] = experiment: Tmax in CD-1 mouse plasma assessed as (1-((2-amino-6-hydroxy-9H-purin-9-yl)methyl)cyclopropoxy)me at 30 mg/kg, po administered as single dose by LC-MS analysis; assay type: ADME, organism-based; set-up: dose 30 mg/kg, route oral; details: in vivo
Outline: (§2)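 Male CD-1 mice received 30 mg/kg orally in 100% PEG 400. Plasma and snap-frozen liver were taken from 3 mice per time point at 1, 2, 4, 6, 10, 24 and 36 h. Samples were extracted with perchloric acid and neutralized with ammonium bicarbonate. Free LB80331/LB80317 was measured directly by LC-MS/MS; total, including di- and triphosphates, was measured after calf intestinal phosphatase treatment.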

Homo sapiens [3] = experiment: Cmax in chronic hepatitis B virus infected patient assessed as (1-((2-amino-6-hydroxy-9H-purin-9-yl)methyl)cyclopropoxy)me at 30 mg, po qd for 4 weeks by LC-MS analysis; assay type: ADME, organism-based; set-up: dose 30 mg, route oral; details: in vivo, 672 h
Outline: (§3)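 CHB patients (HBsAg/HBeAg positive), six per cohort, oral once daily for 4 weeks. Plasma sampled at steady state (weeks 2–4), predose and at 0.5, 1, 2, 3, 4, 6, 8 and 24 h postdose. Analysis by validated LC-MS/MS after protein-precipitation extraction with a stable-isotope internal standard; LLOQ 10 ng/ml for LB80317. Noncompartmental analysis gives Cmax, AUC0-24 and terminal t1/2.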

Homo sapiens [4] = experiment: Half life in chronic hepatitis B virus infected patient assessed as (1-((2-amino-6-hydroxy-9H-purin-9-yl)methyl)cyclopropoxy)me at 120 mg, po qd for 4 weeks by LC-MS analysis; assay type: ADME, organism-based; details: in vivo, 672 h; outline: as §3
Liver [5] = experiment: AUC (0 to infinity) in CD-1 mouse liver assessed as (1-((2-amino-6-hydroxy-9H-purin-9-yl)methyl)cyclopropoxy)me at 30 mg/kg, po administered as single dose by LC-MS analysis; assay type: ADME, organism-based; set-up: time infinity, dose 30 mg/kg, route oral; details: in vivo; outline: as §1
Homo sapiens [6] = experiment: AUC (0 to 24 hrs) in chronic hepatitis B virus infected patient assessed as (1-((2-amino-6-hydroxy-9H-purin-9-yl)methyl)cyclopropoxy)me at 240 mg, po qd for 4 weeks by LC-MS analysis; assay type: ADME, organism-based, Plasma; set-up: time < 24 hr, dose 240 mg, route oral; details: in vivo; outline: as §3
Homo sapiens [7] = experiment: Cmax in chronic hepatitis B virus infected patient assessed as (1-((2-amino-6-hydroxy-9H-purin-9-yl)methyl)cyclopropoxy)me at 240 mg, po qd for 4 weeks by LC-MS analysis; assay type: ADME, organism-based; set-up: dose 240 mg, route oral; details: in vivo, 672 h; outline: as §3
Homo sapiens [8] = experiment: Tmax in chronic hepatitis B virus infected patient assessed as (1-((2-amino-6-hydroxy-9H-purin-9-yl)methyl)cyclopropoxy)me at 30 mg, po qd for 4 weeks by LC-MS analysis; assay type: ADME, organism-based; details: in vivo, 672 h
Outline: (§4)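 Daily oral LB80380 was given to CHB patients over 4 weeks. Blood was drawn on day 1 and at steady state (weeks 2–4), predose and 0.5–24 h postdose. Plasma LB80331 (LLOQ 5 ng/ml) and LB80317 (LLOQ 10 ng/ml) were measured by LC-MS/MS after protein-precipitation extraction. Tmax was taken by noncompartmental analysis.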

Liver [9] = experiment: Half life in CD-1 mouse liver assessed as di- and triphosphates of (1-((2-amino-6-hydroxy-9H-purin-9-yl)methyl)cyclopropoxy)me at 30 mg/kg, po administered as single dose by LC-MS analysis; assay type: ADME, organism-based; set-up: dose 30 mg/kg, route oral; details: in vivo; outline: as §1
Homo sapiens [10] = experiment: Half life in chronic hepatitis B virus infected patient assessed as (1-((2-amino-6-hydroxy-9H-purin-9-yl)methyl)cyclopropoxy)me at 30 mg, po qd for 4 weeks by LC-MS analysis; assay type: ADME, organism-based; details: in vivo, 672 h; outline: as §3
Liver [11] = experiment: Tmax in CD-1 mouse liver assessed as (1-((2-amino-6-hydroxy-9H-purin-9-yl)methyl)cyclopropoxy)me at 30 mg/kg, po administered as single dose by LC-MS analysis; assay type: ADME, organism-based; set-up: dose 30 mg/kg, route oral; details: in vivo; outline: as §2
Liver [12] = experiment: Half life in CD-1 mouse liver assessed as (1-((2-amino-6-hydroxy-9H-purin-9-yl)methyl)cyclopropoxy)me at 30 mg/kg, po administered as single dose by LC-MS analysis; assay type: ADME, organism-based; set-up: dose 30 mg/kg, route oral; details: in vivo; outline: as §1
Homo sapiens [13] = experiment: AUC (0 to 24 hrs) in chronic hepatitis B virus infected patient assessed as (1-((2-amino-6-hydroxy-9H-purin-9-yl)methyl)cyclopropoxy)me at 30 mg, po qd for 4 weeks by LC-MS analysis; assay type: ADME, organism-based, Plasma; set-up: time < 24 hr, dose 30 mg, route oral; details: in vivo; outline: as §3
Homo sapiens [14] = experiment: Cmax in chronic hepatitis B virus infected patient assessed as (1-((2-amino-6-hydroxy-9H-purin-9-yl)methyl)cyclopropoxy)me at 120 mg, po qd for 4 weeks by LC-MS analysis; assay type: ADME, organism-based; set-up: dose 120 mg, route oral; details: in vivo, 672 h; outline: as §3
Plasma [15] = experiment: Cmax in CD-1 mouse plasma assessed as (1-((2-amino-6-hydroxy-9H-purin-9-yl)methyl)cyclopropoxy)me at 30 mg/kg, po administered as single dose by LC-MS analysis; assay type: ADME, organism-based; set-up: dose 30 mg/kg, route oral; details: in vivo; outline: as §1
Homo sapiens [16] = experiment: AUC (0 to 24 hrs) in chronic hepatitis B virus infected patient assessed as (1-((2-amino-6-hydroxy-9H-purin-9-yl)methyl)cyclopropoxy)me at 60 mg, po qd for 4 weeks by LC-MS analysis; assay type: ADME, organism-based, Plasma; set-up: time < 24 hr, dose 60 mg, route oral; details: in vivo; outline: as §3
Homo sapiens [17] = experiment: Tmax in chronic hepatitis B virus infected patient assessed as (1-((2-amino-6-hydroxy-9H-purin-9-yl)methyl)cyclopropoxy)me at 240 mg, po qd for 4 weeks by LC-MS analysis; assay type: ADME, organism-based; details: in vivo, 672 h; outline: as §4
Homo sapiens [18] = experiment: Tmax in chronic hepatitis B virus infected patient assessed as (1-((2-amino-6-hydroxy-9H-purin-9-yl)methyl)cyclopropoxy)me at 120 mg, po qd for 4 weeks by LC-MS analysis; assay type: ADME, organism-based; details: in vivo, 672 h; outline: as §4
Liver [19] = experiment: AUC (0 to infinity) in CD-1 mouse liver assessed as di- and triphosphates of (1-((2-amino-6-hydroxy-9H-purin-9-yl)methyl)cyclopropoxy)me at 30 mg/kg, po administered as single dose by LC-MS analysis; assay type: ADME, organism-based; set-up: time infinity, dose 30 mg/kg, route oral; details: in vivo; outline: as §1
Homo sapiens [20] = experiment: AUC (0 to 24 hrs) in chronic hepatitis B virus infected patient assessed as (1-((2-amino-6-hydroxy-9H-purin-9-yl)methyl)cyclopropoxy)me at 120 mg, po qd for 4 weeks by LC-MS analysis; assay type: ADME, organism-based, Plasma; set-up: dose 120 mg, time < 24 hr, route oral; details: in vivo; outline: as §3
Liver [21] = experiment: Cmax in CD-1 mouse liver assessed as (1-((2-amino-6-hydroxy-9H-purin-9-yl)methyl)cyclopropoxy)me at 30 mg/kg, po administered as single dose by LC-MS analysis; assay type: ADME, organism-based; set-up: dose 30 mg/kg, route oral; details: in vivo; outline: as §1
Plasma [22] = experiment: AUC (0 to 36 hrs) in CD-1 mouse plasma assessed as (1-((2-amino-6-hydroxy-9H-purin-9-yl)methyl)cyclopropoxy)me at 30 mg/kg, po administered as single dose by LC-MS analysis; assay type: ADME, organism-based; set-up: time < 36 hr, dose 30 mg/kg, route oral; details: in vivo; outline: as §1
Homo sapiens [23] = experiment: Tmax in chronic hepatitis B virus infected patient assessed as (1-((2-amino-6-hydroxy-9H-purin-9-yl)methyl)cyclopropoxy)me at 60 mg, po qd for 4 weeks by LC-MS analysis; assay type: ADME, organism-based; details: in vivo, 672 h; outline: as §4
Liver [24] = experiment: AUC (0 to 36 hrs) in CD-1 mouse liver assessed as (1-((2-amino-6-hydroxy-9H-purin-9-yl)methyl)cyclopropoxy)me at 30 mg/kg, po administered as single dose by LC-MS analysis; assay type: ADME, organism-based; set-up: time < 36 hr, dose 30 mg/kg, route oral; details: in vivo; outline: as §1
Liver [25] = experiment: Cmax in CD-1 mouse liver assessed as di- and triphosphates of (1-((2-amino-6-hydroxy-9H-purin-9-yl)methyl)cyclopropoxy)me at 30 mg/kg, po administered as single dose by LC-MS analysis; assay type: ADME, organism-based; set-up: dose 30 mg/kg, route oral; details: in vivo; outline: as §1
Homo sapiens [26] = experiment: Half life in chronic hepatitis B virus infected patient assessed as (1-((2-amino-6-hydroxy-9H-purin-9-yl)methyl)cyclopropoxy)me at 60 mg, po qd for 4 weeks by LC-MS analysis; assay type: ADME, organism-based; details: in vivo, 672 h; outline: as §3
Homo sapiens [27] = experiment: Half life in chronic hepatitis B virus infected patient assessed as (1-((2-amino-6-hydroxy-9H-purin-9-yl)methyl)cyclopropoxy)me at 240 mg, po qd for 4 weeks by LC-MS analysis; assay type: ADME, organism-based; details: in vivo, 672 h; outline: as §3
Plasma [28] = experiment: Half life in CD-1 mouse plasma assessed as (1-((2-amino-6-hydroxy-9H-purin-9-yl)methyl)cyclopropoxy)me at 30 mg/kg, po administered as single dose by LC-MS analysis; assay type: ADME, organism-based; set-up: dose 30 mg/kg, route oral; details: in vivo; outline: as §1
Plasma [29] = experiment: AUC (0 to infinity) in CD-1 mouse plasma assessed as (1-((2-amino-6-hydroxy-9H-purin-9-yl)methyl)cyclopropoxy)me at 30 mg/kg, po administered as single dose by LC-MS analysis; assay type: ADME, organism-based; set-up: time infinity, dose 30 mg/kg, route oral; details: in vivo; outline: as §1
Homo sapiens [30] = experiment: Cmax in chronic hepatitis B virus infected patient assessed as (1-((2-amino-6-hydroxy-9H-purin-9-yl)methyl)cyclopropoxy)me at 60 mg, po qd for 4 weeks by LC-MS analysis; assay type: ADME, organism-based; set-up: dose 60 mg, route oral; details: in vivo, 672 h; outline: as §3
Liver [31] = experiment: Tmax in CD-1 mouse liver assessed as di- and triphosphates of (1-((2-amino-6-hydroxy-9H-purin-9-yl)methyl)cyclopropoxy)me at 30 mg/kg, po administered as single dose by LC-MS analysis; assay type: ADME, organism-based; set-up: dose 30 mg/kg, route oral; details: in vivo; outline: as §2

Nc1nc(O)c2ncn(CC3(OCP(=O)(O)O)CC3)c2n1 [LB80317]
AUC (Liver [1]): 1883 µM·h | Tmax (Plasma [2]): 4 h | Cmax (Homo sapiens [3]): 12 ng/mL | t1/2 (Homo sapiens [4]): 51 h | AUC (Liver [5]): 3353 µM·h | AUC (Homo sapiens [6]): 1449 ng·h/mL | Cmax (Homo sapiens [7]): 75 ng/mL | Tmax (Homo sapiens [8]): 6 h | t1/2 (Liver [9]): 8.3 h | t1/2 (Homo sapiens [10]): 53 h | Tmax (Liver [11]): 1 h | t1/2 (Liver [12]): 9.9 h | AUC (Homo sapiens [13]): 285 ng·h/mL | Cmax (Homo sapiens [14]): 49 ng/mL | Cmax (Plasma [15]): 0.6 µM | AUC (Homo sapiens [16]): 433 ng·h/mL | Tmax (Homo sapiens [17]): 4.5 h | Tmax (Homo sapiens [18]): 3 h | AUC (Liver [19]): 2152 µM·h | AUC (Homo sapiens [20]): 1017 ng·h/mL | Cmax (Liver [21]): 243 µM | AUC (Plasma [22]): 6 µM·h | Tmax (Homo sapiens [23]): 8 h | AUC (Liver [24]): 3069 µM·h | Cmax (Liver [25]): 107 µM | t1/2 (Homo sapiens [26]): 62 h | t1/2 (Homo sapiens [27]): 45 h | t1/2 (Plasma [28]): 8.6 h | AUC (Plasma [29]): 6 µM·h | Cmax (Homo sapiens [30]): 21 ng/mL | Tmax (Liver [31]): 1 h
